Rce1 inh: yeast Ras-converting enzyme inhibition | calls only | yeast membranes, quenched prenylated peptide cleavage fluorescence | Q03530 | 0.27% of 290,000 active | AID 2563;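 active = fall in fluorescence gain of 50% or more versus controls, with final raw signal at or below 3038400; inconclusive = same 50% fall but final raw signal above 3038400; inactive = fall in fluorescence gain under 50%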
GRK2 aptamer HTS: blocks RNA aptamer binding to human GRK2. 0.59% of 330,000 active. bead flow cytometry, FAM-aptamer displacement from GRK2. inhibition of aptamer binding, % at 10 µM. AID 488847;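 active = inhibition of aptamer binding above 40%, roughly 3 SD of noise, on plates passing a quality check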;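 note: median bead fluorescence of bound FAM aptamer so fluorescent compounds give negative values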
Target sequence (P25098 whole entry, looked up): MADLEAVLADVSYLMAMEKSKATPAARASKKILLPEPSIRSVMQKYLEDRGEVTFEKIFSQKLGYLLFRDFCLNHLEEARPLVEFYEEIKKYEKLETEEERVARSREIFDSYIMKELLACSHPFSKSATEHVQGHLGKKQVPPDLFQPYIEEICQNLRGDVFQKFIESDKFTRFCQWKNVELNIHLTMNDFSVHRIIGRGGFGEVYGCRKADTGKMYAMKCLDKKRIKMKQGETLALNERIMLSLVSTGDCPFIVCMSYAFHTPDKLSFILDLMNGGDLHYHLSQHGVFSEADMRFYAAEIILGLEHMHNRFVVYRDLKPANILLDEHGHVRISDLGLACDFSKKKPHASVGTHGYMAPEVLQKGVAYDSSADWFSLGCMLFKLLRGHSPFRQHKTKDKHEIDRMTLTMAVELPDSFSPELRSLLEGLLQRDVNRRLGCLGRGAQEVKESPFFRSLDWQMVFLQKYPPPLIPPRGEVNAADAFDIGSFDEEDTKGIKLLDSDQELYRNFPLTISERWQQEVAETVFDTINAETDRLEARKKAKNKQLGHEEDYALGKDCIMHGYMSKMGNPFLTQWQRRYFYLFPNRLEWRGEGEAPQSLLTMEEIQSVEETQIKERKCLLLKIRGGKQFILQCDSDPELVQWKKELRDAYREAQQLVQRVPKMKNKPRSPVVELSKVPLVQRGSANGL
SKN-1 inh: inhibitors of C. elegans SKN-1 | C. elegans VP596 Pgst-4::GFP/RFP ratio, acrylamide-induced, 24 h | inhibition, % at 21.8 µM | 0.49% of 360,000 active;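 active = interference check ratio from 0.5 to 1.5 plus GFP to RFP signal ratio inhibition reaching or exceeding a fixed threshold, cut at about 30% in these data, passing the limit was not always enough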
T cell HTS: modulates CD8 T cell binding to vesicles. 2C CD8+ T cell-vesicle binding, flow cytometry; stronger effect = lower value. response (vesicle binding), % at 7 µM. 0.068% of 330,000 active;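 active = response, share of CD8 T cells binding vesicles, and their 90th percentile fluorescence all below set limits, cut at about 80% in these data, passing the limit was not always enough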;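 note: values below 100% mean blocked vesicle binding to the CD8+ T cells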
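Test system: purified 2C TCR transgenic mouse naive CD8+ T cells. Probe or stimulus: QL9-peptide-loaded Drosophila micro-vesicles bearing Ld, ICAM-1 and B7-1. Incubation: binding step 1.5 h, 37 °C, antibody labelling 20 min, ice. Measured by: flow cytometry of vesicle-bound cells.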
Myeloid diff MLP: myeloid differentiation induction. ER-HoxA9 myeloid progenitors, lysozyme-GFP differentiation, flow cytometry. calls only at 10 µM. 1% of 360,000 active. AID 624256;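 active = normalized GFP-positive differentiation at or above the plate's own cutoff, the solvent-only control mean plus 3 SD; inconclusive = no clear call, values can overlap the other calls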;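 note: cells exposed to compound for four days before flow analysis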
Rin1-Abl PPI inh: human Rin1-Abl interaction inhibition. P00519+Q13671. TR-FRET Rin1/Abl binding, biochemical. inhibition, % at 7.35 µM. 0.4% of 360,000 active. AID 588664; in the data active = inhibition above about 5%, passing the limit was not always enough
Rin1 Abl conf: Rin1-Abl interaction inhibition confirmation. shares compounds with Rin1-Abl PPI inh. TR-FRET Rin1-Abl binding, purified proteins. inhibition, % at 7.35 µM. 49% of 1,300 active. AID 602124
GFP quench: quenches GFP fluorescence, counter-screen for Rin1-Abl inhibitors | shares compounds with Rin1-Abl PPI inh | inhibitors/quenchers counterscreen | inhibition, % at 6.75 µM | 8.5% of 1,300 active;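 note: ABL1-eGFP fusion protein alone without its partner RIN1-SBP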
GFP quench DR: counter-screen for Rin1-Abl inhibitors: GFP quenchers, dose response; shares compounds with Rin1-Abl PPI inh; GFP fluorescence interference/quenching counterscreen; IC50, µM; 230 tested, under 10 active; AID 602182; call rule not given here;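 note: ABL1-eGFP fusion protein alone without its RIN1 binding partner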
Of the large screens only hits and unclear results are named; the others gave an inactive call (follow-up assays come after a bar, where shown). Rows were chosen to be rich in hits. Some 2.6% of all compounds tested hit in one or more screens of this group. Cut-off read from the data, not from the text of the source, unless noted: active = inhibition above about 6.5%; inactive = the rest.

CC(C)NC(=O)C1C(c2ccccc2)=Nc2ccccc2N1C(=O)c1ccc(C(F)(F)F)cc1 (centres undefined)	none (no result: Rce1 inh, GRK2 aptamer HTS, T cell HTS, Rin1-Abl PPI inh)
CCCc1cc(N2CCN(c3ccccn3)CC2)n2nc(C)c(-c3ccccc3)c2n1	Rin1-Abl PPI inh 8.1 | Rin1 Abl conf inactive | GFP quench inactive
O=C(CSc1nc2ccccc2s1)NC1CCCc2ccccc21 (centres undefined)	Rin1-Abl PPI inh 7.5 | Rin1 Abl conf inactive | GFP quench inactive
O=C(CN1C(=O)CSc2cc(S(=O)(=O)N3CCCCCC3)ccc21)NCCc1ccccc1	Myeloid diff MLP inconclusive, Rin1-Abl PPI inh 6.1 | Rin1 Abl conf inactive | GFP quench inactive
CC(C)CN(C(=O)CCC(=O)OCC(=O)NCCc1ccccc1)c1c(N)n(CC(C)C)c(=O)[nH]c1=O	none
Cc1ccc(OCC(=O)Nc2ccc3c(c2)C(=O)NC3=O)cc1	none
O=C(c1ccco1)N1CCN(C2CN(CCc3ccccc3)S(=O)(=O)C2)CC1 (centres undefined)	none (no result: Rce1 inh, GRK2 aptamer HTS, T cell HTS)
CS(=O)(=O)c1ccc(Cl)c(NC(=O)c2ccc3ccccc3c2)c1	none
CCOc1ccc(NC(=O)CS(=O)CC(=O)Nc2cccnc2)cc1 (centres undefined)	none
CC(=O)c1cn(C)c(=O)[nH]c1=O	none
O=C(CCNC(=O)c1ccc(Br)cc1)NCc1ccncc1	Rin1-Abl PPI inh 10 | Rin1 Abl conf inactive | GFP quench inactive
O=C(Nc1ccc(C(=O)OC[C@@H]2CCCN3CCCC[C@H]23)cc1)c1cccc(Br)c1	Rin1-Abl PPI inh 8.5 | Rin1 Abl conf 10.4 | GFP quench inactive
CC1CCN(C(=O)c2ccc(N3CCOCC3)c([N+](=O)[O-])c2)CC1	Rin1-Abl PPI inh 8.9 (no result: Rce1 inh) | Rin1 Abl conf inactive | GFP quench inactive
NS(=O)(=O)c1ccc(CCNC(=O)c2cccc(OC(F)F)c2)cc1	none
CC(=O)Nc1ccc2nc(-c3ccccn3)[nH]c2c1	none
Cc1ccnc(NC(c2ccccc2O)c2oc(CO)cc(=O)c2O)c1 (centres undefined)	Rin1-Abl PPI inh 27 | Rin1 Abl conf 9.8 | GFP quench inactive
CN(C(=O)c1ccc(NC(=O)Cc2cccc(NC(=O)C3CCN(C(=O)C4CCCCC4)CC3)c2)cc1)C1CC1	Rin1-Abl PPI inh 13.7 (no result: Rce1 inh, GRK2 aptamer HTS, T cell HTS) | Rin1 Abl conf 25.6 | GFP quench inactive | GFP quench DR inactive
COc1ccc(NC(=O)Nc2cc(C)ccc2OC)cc1	Rin1-Abl PPI inh 5.9 | Rin1 Abl conf inactive | GFP quench inactive
COC(=O)c1ccc(CSc2nnc(-c3ccncc3)o2)o1	Rin1-Abl PPI inh 19 | Rin1 Abl conf 39 | GFP quench inactive | GFP quench DR inactive
Cc1ccoc1C(=O)N1CCCCC1C(=O)O (centres undefined)	none
CCOc1ccc(NC(=O)Nc2ccc3c(c2)nc(C)n3C)cc1	Rin1-Abl PPI inh 5.7 | Rin1 Abl conf 11 | GFP quench inactive
O=C(CCSc1nnc(-c2ccc(O)cc2)o1)N1CCOCC1	Rin1-Abl PPI inh 14.9 | Rin1 Abl conf 16.4 | GFP quench inactive
CCN(C(=O)COc1ccc2ccc(=O)oc2c1)C1CCCCC1	none (no result: Rce1 inh)
COc1ccc(N2CCN(C(=O)CSc3nnc(-c4cccnc4)n3-c3ccccc3)CC2)cc1	Rin1-Abl PPI inh 8.1 | Rin1 Abl conf inactive | GFP quench inactive
CC(Nc1nc(-c2ccc(F)cc2)cs1)c1nc2cc(Cl)c(N3CCCCC3)cc2n1CCCO (centres undefined)	none
CN(CCc1ccccc1)C(=O)c1ccc(NC(=O)Cc2cccc(NC(=O)C3CCN(C(=O)C4CCCC4)CC3)c2)cc1	Rin1-Abl PPI inh 12.2 (no result: Rce1 inh, GRK2 aptamer HTS, T cell HTS) | Rin1 Abl conf 15.5 | GFP quench inactive
COC(=O)CC1(C(=O)OC)Oc2ccc(Br)cc2C(=O)N1c1cc(Cl)c(Cl)cc1Cl (centres undefined)	none
O=C(CSc1nnnn1-c1ccc(F)cc1F)Nc1ccccc1F	none
CC(=O)c1cccc(OCc2cc(C(=O)N3CCC(N4CCCCC4)CC3)no2)c1	Rin1-Abl PPI inh 9.9 | Rin1 Abl conf inactive | GFP quench inactive
Cc1nn(CC(=O)NCc2cccc(F)c2)c(=O)c2cccn12	Rin1-Abl PPI inh 8.6 | Rin1 Abl conf inactive | GFP quench inactive
CCCc1cc(=O)[nH]c(SCC(=O)NC2CCCCCCC2)n1	Myeloid diff MLP inconclusive, Rin1-Abl PPI inh 9.1 (no result: Rce1 inh) | Rin1 Abl conf inactive | GFP quench inactive
CSc1ncccc1C(=O)OCC(=O)NC(=O)NCCC(C)C	none
O=C(Nc1ccc(C(=O)O)cc1)/C(=C\c1ccccc1)NC(=O)c1ccco1	Rin1-Abl PPI inh 8.6 | Rin1 Abl conf inactive | GFP quench inactive
COc1ccc(N(CC(=O)NCCc2ccc(OC)c(OC)c2)S(=O)(=O)c2ccc(OC)c(OC)c2)cc1	none
CCc1cccc(N(C(=O)c2csnn2)C(C(=O)NC(C)(C)CC)c2ccccn2)c1 (centres undefined)	none
Cc1cc(C)c(NC(=O)CNC(=O)c2ccc3ncsc3c2)c(C)c1	none (no result: Rce1 inh)
CN1CCc2cccc3c2[C@@H]1Cc1ccc(O)c(O)c1-3	Rin1-Abl PPI inh 17 | Rin1 Abl conf 12 | GFP quench 13
COc1ccc(-c2ccnc3c(C(=O)O)cnn23)cc1	Rin1-Abl PPI inh 9.6 | Rin1 Abl conf inactive | GFP quench inactive
Cc1nc(C)n(C)c(=O)c1-c1ccccc1	Rin1-Abl PPI inh 39.9 | Rin1 Abl conf inactive | GFP quench inactive
CC1CCc2cc(F)ccc2N1C(=O)C12CCC(C)(C(=O)O1)C2(C)C (centres undefined)	none
CCN(CC)C(=O)C1=C(C)N(Cc2ccc(C(C)(C)C)cc2)C(=O)C(CC(=O)NCC2CCCCC2)C1 (centres undefined)	none (no result: Rce1 inh, GRK2 aptamer HTS, T cell HTS)
COc1ccc(C(=O)CSc2n[nH]c(=O)n2Cc2ccco2)cc1	none
CC(=O)N/C(=N\c1nc(C)cc(C)n1)Nc1ccccc1Cl	none (no result: GRK2 aptamer HTS, T cell HTS)
Cc1cc(C)nc(N(C#N)Cc2ccccc2)n1	Rin1-Abl PPI inh 7.2 | Rin1 Abl conf inactive | GFP quench inactive
CCOC(=O)CSc1nc2cc(C(=O)N3CCC(C(N)=O)CC3)ccc2c(=O)n1-c1ccccc1	Rin1-Abl PPI inh 9.0 | Rin1 Abl conf inactive | GFP quench inactive
O=C(COC(=O)Cc1cccs1)Nc1cc(S(=O)(=O)N2CCOCC2)ccc1Cl	none (no result: Rce1 inh)
CCOc1ccccc1NC(=O)CS(=O)(=O)c1cn(CC(=O)N2CCOCC2)c2ccccc12	none
Cc1csc2c(NC3CCN(Cc4ccccc4)CC3)ncnc12	Rin1-Abl PPI inh 5.6 | Rin1 Abl conf inactive | GFP quench inactive
COc1ccc(F)cc1C(=O)C1CCCN(Cc2cn(C)c3ccccc23)C1 (centres undefined)	Rin1-Abl PPI inh 9.9 | Rin1 Abl conf inactive | GFP quench inactive
CCOC(=O)C(=O)N1CCN(c2cc3c(cc2[N+](=O)[O-])n(C)c(=O)n3C)CC1	none
CC(Cl)=CCn1c(NCCc2ccccc2)nc2c1c(=O)n(C)c(=O)n2C	none (no result: Rce1 inh, GRK2 aptamer HTS, T cell HTS)
